From ChEMBL document CHEMBL3992496, “Oligonucleotide transition state analogues of saporin L3” (Eur J Med Chem, 2017)
One block for each compound: values may come before it.

Key:
[1] = Competitive inhibition of Saponaria officinalis saporin L3 expressed in yeast using RNA A10 as substrate preincubated for 10 mins followed substrate addition by luciferase assay
[2] = Competitive inhibition of Saponaria officinalis saporin L1 using RNA A10 as substrate preincubated for 10 mins followed substrate addition by continuous luciferase assay
[3] = Competitive inhibition of Saponaria officinalis saporin L3 expressed in yeast using yeast tRNA as substrate
[4] = Competitive inhibition of Saponaria officinalis saporin L3 expressed in yeast using rabbit rRNA as substrate
Procedure, shortened: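 Saporin L3 secreted from yeast cultures and purified to near-homogeneity. Substrate was isolated rabbit 80S ribosomes purified in-house, fixed at 100 nM, with concentration from A260. Inhibitor at varying concentrations was preincubated with enzyme for 10 min. K_i* was taken as slow-onset competitive inhibition.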

[5] = Competitive inhibition of Saponaria officinalis saporin L3 A14C mutant expressed in yeast using yeast tRNA as substrate
Procedure, shortened: (§1)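 Saporin L3 A14C, secreted from yeast and purified. Substrate held fixed: isolated rabbit 80S ribosomes (100 nM) or yeast tRNA (1.0 mg/mL). Inhibitor preincubated with enzyme 10 min for slow-onset binding before substrate, then adenine release read by coupled luciferase method. Ki* taken from competitive inhibition fit.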

[6] = Competitive inhibition of Saponaria officinalis saporin L3 A14C mutant expressed in yeast using rabbit rRNA as substrate; procedure, shortened: as §1
[7] = Inhibition of yeast expressing Saponaria officinalis saporin L3 A14C mutant-mediated suppression of luciferase mRNA translation in rabbit reticulocyte extract preincubated with protein for 10 mins followed by addition of rabbit reticulocyte translation system for 90 mins by luciferase assay
Procedure, shortened: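 Rabbit reticulocyte lysate translation of luciferase-encoding mRNA. 10 nM SAP A14C preincubated 10 min with increasing inhibitor in pH 7.4 buffer, then added to translation mix, 30 °C, 90 min. Luciferase luminescence read. Control contained top inhibitor concentration without enzyme. Percent translation vs log inhibitor fit to dose-response curve for EC50.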

Structure (SMILES): CO[C@@H]1[C@H](OP(=O)(O)OC[C@H]2CN(Cc3c[nH]c4c(N)ncnc34)C[C@@H]2OP(=O)(O)OC[C@H]2O[C@@H](n3cnc4c(=O)[nH]c(N)nc43)[C@H](OC)[C@@H]2OP(=O)(O)OCCCO)[C@@H](CO)O[C@H]1n1cnc2c(=O)[nH]c(N)nc21
Ki [1]: 10.5 nM

Ki [1]: 6.1 nM
Structure (SMILES): CO[C@@H]1[C@H](O)[C@@H](COP(=O)(O)O[C@H]2[C@@H](OC)[C@H](n3cnc4c(=O)[nH]c(N)nc43)O[C@@H]2COP(=O)(O)O[C@H]2CN(Cc3c[nH]c4c(N)ncnc34)C[C@@H]2COP(=O)(O)OC2[C@@H](OC)[C@H](n3cnc4c(=O)[nH]c(N)nc43)O[C@@H]2CO)O[C@H]1n1cnc2c(N)ncnc21 (stereo partly drawn)

Structure (SMILES): CO[C@@H]1[C@H](OP(=O)(O)OC[C@H]2CN(Cc3c[nH]c4c(N)ncnc34)C[C@@H]2OP(=O)(O)OCCCO)[C@@H](COP(=O)(O)OCCCO)O[C@H]1n1cnc2c(=O)[nH]c(N)nc21
Ki [1]: 188 nM

Structure (SMILES): CO[C@@H]1[C@H](OP(=O)(O)OCCCO)[C@@H](COP(=O)(O)O[C@H]2CN(CCc3c[nH]c4c(N)ncnc34)C[C@@H]2COP(=O)(O)OCCCO)O[C@H]1n1cnc2c(=O)[nH]c(N)nc21
Ki [1]: 12.4 nM

Structure (SMILES): CO[C@@H]1[C@H](O)[C@@H](COP(=O)(O)O[C@H]2CN(Cc3c[nH]c4c(N)ncnc34)C[C@@H]2CO)O[C@H]1n1cnc2c(=O)[nH]c(N)nc21
Ki [1]: 21300 nM

Ki [2]: 43.2 nM
Structure (SMILES): CO[C@@H]1[C@H](OP(=O)(O)OCCCO)[C@@H](COP(=O)(O)OCC(COP(=O)(O)OCCCO)NCc2c[nH]c3c(N)ncnc23)O[C@H]1n1cnc2c(=O)[nH]c(N)nc21 (stereo partly drawn)

Structure (SMILES): CO[C@@H]1[C@H](O)[C@@H](COP(=O)(O)O[C@H]2CN(Cc3c[nH]c4c(N)ncnc34)C[C@@H]2COP(=O)(O)OCCCO)O[C@H]1n1cnc2c(=O)[nH]c(N)nc21
Ki [1]: 19.3 nM

Structure (SMILES): CO[C@@H]1[C@H](OP(=O)(O)OCCCO)[C@@H](COP(=O)(O)O[C@H]2CN(Cc3c[nH]c4c(N)ncnc34)C[C@@H]2COP(=O)(O)OCCCO)O[C@H]1n1cnc2c(=O)[nH]c(N)nc21
Ki [3]: 9.9 nM
Ki [1]: 3.3 nM
Ki [4]: 6.7 nM
Ki [5]: 8.4 nM
Ki [6]: 5.4 nM
IC50 [7]: 13 nM

Structure (SMILES): CO[C@@H]1[C@H](OP(=O)(O)OC[C@H]2O[C@@H](n3cnc4c(=O)[nH]c(N)nc43)[C@H](OC)[C@@H]2OP(=O)(O)OC[C@H]2CN(Cc3c[nH]c4c(N)ncnc34)C[C@@H]2OP(=O)(O)OCCCO)[C@@H](CO)O[C@H]1n1cnc2c(=O)[nH]c(N)nc21
Ki [1]: 212 nM

Structure (SMILES): CO[C@@H]1[C@H](OP(=O)(O)OCCCO)[C@@H](COP(=O)(O)O[C@H]2CN(Cc3c[nH]c4c(N)ncnc34)C[C@@H]2CO)O[C@H]1n1cnc2c(=O)[nH]c(N)nc21
Ki [1]: 10700 nM

Ki [1]: 33 nM
Structure (SMILES): CO[C@@H]1[C@H](O)[C@@H](COP(=O)(O)O[C@H]2CN(Cc3c[nH]c4c(N)ncnc34)C[C@@H]2COP(=O)(O)OC2[C@@H](OC)[C@H](n3cnc4c(=O)[nH]c(N)nc43)O[C@@H]2CO)O[C@H]1n1cnc2c(=O)[nH]c(N)nc21 (stereo partly drawn)

Structure (SMILES): CO[C@@H]1[C@H](OP(=O)(O)OC[C@H]2CN(Cc3c[nH]c4c(N)ncnc34)C[C@@H]2OP(=O)(O)OC[C@H]2O[C@@H](n3cnc4c(=O)[nH]c(N)nc43)[C@H](OC)[C@@H]2OP(=O)(O)OCCCO)[C@@H](COP(=O)(O)OCCCO)O[C@H]1n1cnc2c(=O)[nH]c(N)nc21
Ki [1]: 7.4 nM

Structure (SMILES): CO[C@@H]1[C@H](OP(=O)(O)OCCCO)[C@@H](COP(=O)(O)OCC(CNCc2c[nH]c3c(N)ncnc23)COP(=O)(O)OCCCO)O[C@H]1n1cnc2c(=O)[nH]c(N)nc21 (mixture of isomers)
Ki [1]: 26.8 nM
